Test results taken from ChEMBL document CHEMBL1145847, “(S)-N-[1-(3-morpholin-4-ylphenyl)ethyl]- 3-phenylacrylamide: an orally bioavailable KCNQ2 opener with significant activity in a cortical spreading depression model of migraine” (J Med Chem, 2003).

Assays:
[1] = Volume of distribution was determined in dog at 1 mg/kg, iv; format: ADME, organism-based, Canis lupus familiaris; set-up: dose 1 mg/kg, route intravenous; conditions: in vivo, read-out: Vdss
Procedure, shortened: (§1)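 Beagle dogs (n = 3), 1 mg/kg iv as a solution in 50% PEG-400/50% H2O; plasma pharmacokinetics giving clearance, half-life and steady-state volume of distribution.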

[2] = Clearance rate determined at 5 mg/kg, iv, in rat; format: ADME, organism-based; set-up: dose 5 mg/kg; conditions: in vivo
Procedure, shortened: (§2)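 Sprague–Dawley rats (n = 3), 5 mg/kg iv as a solution in 90% PEG-400/10% Tween 80; plasma pharmacokinetics giving clearance, half-life and steady-state volume of distribution.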

[3] = Volume of distribution was determined in rat at 5 mg/kg, iv; format: ADME, organism-based; set-up: dose 5 mg/kg, route intravenous; conditions: in vivo, read-out: Vdss; procedure, shortened: as §2
[4] = Percentage oral bioavailability determined in rat; format: ADME, organism-based; conditions: in vivo, read-out: Bioavailabiility
[5] = Ratio of concentration of compound in brain to the concentration in plasma; conditions: brain and plasma, B/P ratio
[6] = Percentage oral bioavailability determined in dog; format: ADME, organism-based, Canis lupus familiaris; conditions: in vivo, read-out: Bioavailabiility
Procedure, shortened: (§3)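 Beagle dogs (n = 3), oral solution at 3 mg/kg in 50% PEG-400/50% H2O, with iv reference at 1 mg/kg; tmax and oral bioavailability derived.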

[7] = Ratio of proximal to distal depolarizations determined in rat at 3 mg/kg; format: functional
Procedure, shortened: (§4)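 Rats; cortical spreading depression evoked by 10 min application of crystalline KCl to a small parietal cortex region. Compound given intragastrically in PEG 400 vehicle. Depolarizations counted in proximal and distal leads per animal; proximal/distal ratio calculated per group. Group mean ± SEM; Kruskal–Wallis with Dunn's posttest.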

[8] = Half-life determined at 5 mg/kg, iv, in rat; format: ADME, organism-based; set-up: dose 5 mg/kg; conditions: in vivo; procedure, shortened: as §2
[9] = tmax determined rat at 11 mg/kg, po; format: ADME, organism-based; set-up: dose 11 mg/kg, route oral; conditions: in vivo
[10] = Ratio of proximal to distal depolarizations determined in rat at 10 mg/kg; format: functional; procedure, shortened: as §4
[11] = Concentration determined in rat plasma after 6 hr; format: ADME, organism-based
Procedure, shortened: (§5)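 Sprague–Dawley rats (n = 3) dosed po at 20 mg/kg as a solution in 100% PEG-400; brain and plasma sampled at 6 h.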

[12] = Ratio of proximal to distal depolarizations determined in rat at 30 mg/kg; format: functional; procedure, shortened: as §4
Rattus norvegicus [13] = assay: Ability to reduce the total number of proximal depolarizations was tested in rat parietal cortex at 30 mg/kg, ig; format: functional; conditions: route intragastric; procedure, shortened: as §4
[14] = biological target: Potassium voltage-gated channel subfamily KQT member 2 (Mus musculus) (UniProt Q9Z351); assay: Threshold for augmenting KCNQ2 current in HEK 293 stable cell line expressing mKCNQ2 channel; format: functional, cell-based; conditions: HEK293
Sequence of Potassium voltage-gated channel subfamily KQT member 2 (Mus musculus) (Q9Z351 whole entry, the tested form may be a part): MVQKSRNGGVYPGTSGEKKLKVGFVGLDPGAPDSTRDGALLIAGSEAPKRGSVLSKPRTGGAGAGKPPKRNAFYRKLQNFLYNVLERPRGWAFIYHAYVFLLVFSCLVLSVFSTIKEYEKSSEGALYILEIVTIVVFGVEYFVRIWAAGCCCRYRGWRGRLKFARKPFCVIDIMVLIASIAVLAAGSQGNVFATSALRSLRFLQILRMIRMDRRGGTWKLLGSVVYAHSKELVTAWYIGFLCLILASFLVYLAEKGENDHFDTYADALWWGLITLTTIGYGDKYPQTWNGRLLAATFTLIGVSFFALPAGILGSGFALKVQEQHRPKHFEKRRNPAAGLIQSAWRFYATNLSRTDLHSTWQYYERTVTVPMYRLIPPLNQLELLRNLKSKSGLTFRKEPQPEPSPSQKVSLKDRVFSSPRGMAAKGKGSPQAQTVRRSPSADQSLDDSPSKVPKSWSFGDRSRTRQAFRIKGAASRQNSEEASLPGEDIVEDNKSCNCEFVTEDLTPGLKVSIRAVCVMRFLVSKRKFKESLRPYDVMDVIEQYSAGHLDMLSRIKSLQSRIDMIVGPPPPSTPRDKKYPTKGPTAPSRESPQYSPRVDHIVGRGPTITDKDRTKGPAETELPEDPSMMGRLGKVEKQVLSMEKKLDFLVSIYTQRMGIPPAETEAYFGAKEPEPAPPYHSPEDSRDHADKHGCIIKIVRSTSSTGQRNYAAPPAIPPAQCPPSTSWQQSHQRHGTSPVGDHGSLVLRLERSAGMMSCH
Procedure, shortened: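 HEK 293 cells stably expressing mKCNQ2, voltage-clamped at -40 mV; compound applied by local superfusion at increasing concentrations, then washed with compound-free saline; concentration–response from three cells with logistic fit.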

[15] = biological target: Potassium voltage-gated channel subfamily KQT member 2 (Mus musculus, UniProt Q9Z351); assay: Induced current in Xenopus laevis oocytes expressing cloned mKCNQ2 channels; format: functional, cell-based, Oocyte
Sequence of Potassium voltage-gated channel subfamily KQT member 2 (Q9Z351 whole entry): as the sequence (Q9Z351 whole entry, the tested form may be a part) above
Procedure, shortened: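 Two-electrode voltage clamp of Xenopus laevis oocytes expressing cloned mKCNQ2; outward current at -40 mV expressed as percent of compound-free control; concentration–response fit for EC50, n = 4–7 oocytes.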

[16] = biological target: Voltage-gated potassium channel, KQT; KCNQ2(Kv7.2)/KCNQ3(Kv7.3) (Homo sapiens, UniProt O43525+O43526); assay: Effect on resting membrane potential in SH-SY5Y human neuroblastoma cells expressing native KCNQ channels
Sequence of Voltage-gated potassium channel, KQT; KCNQ2(Kv7.2)/KCNQ3(Kv7.3) (O43526 whole entry): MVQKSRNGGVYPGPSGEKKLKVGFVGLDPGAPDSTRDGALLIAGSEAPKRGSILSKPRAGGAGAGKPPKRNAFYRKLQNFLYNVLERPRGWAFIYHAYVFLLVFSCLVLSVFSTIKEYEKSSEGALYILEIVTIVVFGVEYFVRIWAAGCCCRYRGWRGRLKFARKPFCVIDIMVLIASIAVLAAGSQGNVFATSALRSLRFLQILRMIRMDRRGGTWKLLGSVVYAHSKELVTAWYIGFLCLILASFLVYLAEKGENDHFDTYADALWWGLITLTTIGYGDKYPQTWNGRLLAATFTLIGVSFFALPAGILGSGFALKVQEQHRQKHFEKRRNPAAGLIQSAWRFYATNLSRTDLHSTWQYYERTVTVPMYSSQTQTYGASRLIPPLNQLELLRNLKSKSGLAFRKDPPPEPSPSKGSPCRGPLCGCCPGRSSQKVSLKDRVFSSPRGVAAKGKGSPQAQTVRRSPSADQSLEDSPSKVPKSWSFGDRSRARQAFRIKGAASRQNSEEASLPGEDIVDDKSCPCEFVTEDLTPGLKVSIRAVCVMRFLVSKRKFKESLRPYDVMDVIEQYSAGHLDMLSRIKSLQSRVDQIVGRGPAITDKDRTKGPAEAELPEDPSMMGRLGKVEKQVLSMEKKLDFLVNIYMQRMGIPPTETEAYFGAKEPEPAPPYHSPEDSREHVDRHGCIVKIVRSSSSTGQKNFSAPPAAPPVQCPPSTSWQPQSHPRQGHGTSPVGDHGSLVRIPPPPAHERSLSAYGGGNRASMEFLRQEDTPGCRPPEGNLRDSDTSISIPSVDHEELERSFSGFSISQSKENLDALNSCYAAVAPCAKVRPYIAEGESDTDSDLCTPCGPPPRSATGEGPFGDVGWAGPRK
Sequence of Voltage-gated potassium channel, KQT; KCNQ2(Kv7.2)/KCNQ3(Kv7.3) (O43525 whole entry): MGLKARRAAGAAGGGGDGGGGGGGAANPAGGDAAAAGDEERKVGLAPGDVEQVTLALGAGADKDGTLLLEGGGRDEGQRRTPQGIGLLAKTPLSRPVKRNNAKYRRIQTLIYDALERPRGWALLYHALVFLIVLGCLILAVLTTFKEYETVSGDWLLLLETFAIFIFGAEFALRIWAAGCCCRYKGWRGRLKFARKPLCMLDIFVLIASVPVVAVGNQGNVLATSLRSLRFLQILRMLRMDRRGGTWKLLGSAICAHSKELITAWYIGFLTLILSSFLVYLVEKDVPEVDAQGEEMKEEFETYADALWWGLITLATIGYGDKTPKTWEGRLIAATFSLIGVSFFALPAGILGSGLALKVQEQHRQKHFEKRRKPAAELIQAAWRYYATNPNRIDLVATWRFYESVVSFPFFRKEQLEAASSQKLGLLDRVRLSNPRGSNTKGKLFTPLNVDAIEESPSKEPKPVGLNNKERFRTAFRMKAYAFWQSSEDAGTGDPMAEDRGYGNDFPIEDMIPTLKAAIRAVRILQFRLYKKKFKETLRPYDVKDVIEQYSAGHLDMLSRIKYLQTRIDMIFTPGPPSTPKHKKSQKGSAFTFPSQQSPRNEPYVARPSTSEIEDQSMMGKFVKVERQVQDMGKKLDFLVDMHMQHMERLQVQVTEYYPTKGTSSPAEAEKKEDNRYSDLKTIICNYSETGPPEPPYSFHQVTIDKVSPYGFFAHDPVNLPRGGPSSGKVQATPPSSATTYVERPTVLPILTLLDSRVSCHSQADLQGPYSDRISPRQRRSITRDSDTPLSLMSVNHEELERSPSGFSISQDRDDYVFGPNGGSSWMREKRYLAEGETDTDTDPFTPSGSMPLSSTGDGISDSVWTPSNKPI

Rattus norvegicus [17] = assay: Ability to reduce the total number of proximal depolarizations was tested in rat parietal cortex at 10 mg/kg, ig; format: functional; conditions: route intragastric; procedure, shortened: as §4
[18] = Concentration determined in rat brain after 6 hr; format: ADME, organism-based; procedure, shortened: as §5
Rattus norvegicus [19] = assay: Ability to reduce the total number of proximal depolarizations was tested in rat parietal cortex at 3 mg/kg, ig; format: functional; conditions: route intragastric; procedure, shortened: as §4
[20] = Half-life determined at 1 mg/kg, iv, in dog; format: ADME, organism-based, Canis lupus familiaris; set-up: dose 1 mg/kg; conditions: in vivo; procedure, shortened: as §1
[21] = Clearance rate determined at 1 mg/kg, iv, in dog; format: ADME, organism-based, Canis lupus familiaris; set-up: dose 1 mg/kg; conditions: in vivo; procedure, shortened: as §1
[22] = tmax determined dog at 3 mg/kg, po; format: ADME, organism-based, Canis lupus familiaris; set-up: dose 3 mg/kg, route oral; conditions: in vivo; procedure, shortened: as §3

## C[C@H](NC(=O)/C=C/c1ccccc1)c1cccc(N2CCOCC2)c1
[1]
  Vd: 3 L/kg
[2]
  clearance: 41 mL/min/kg
[3]
  Vd: 2.5 L/kg
[4]
  bioavailability: 93%
[5]
  Kp: 0.78
[6]
  bioavailability: 100%
[7]
  P/D: 1.1
[8]
  half-life: 2.1 h
[9]
  Tmax: 5 h
[10]
  P/D: 1.15
[11]
  concentration at 6 h: 804 ng/mL
[12]
  P/D: 1.22
Rattus norvegicus [13]
  No. of depolarizations: 23
[14]
  Concentration: 300 nM
[15]
  EC50: 6 µM
[16]
  EC50: 0.69 µM
Rattus norvegicus [17]
  No. of depolarizations: 25
[18]
  concentration at 6 h: 631 ng/g
Rattus norvegicus [19]
  No. of depolarizations: 36
[20]
  half-life: 3 h
[21]
  clearance: 12.7 mL/min/kg
[22]
  Tmax: 0.5 h
